H9c2 protect = cardioprotection against H2O2-induced cell death, primary screen, uHTS, H9c2 cells, ATPLite luminescence | hit rate 0.63% among 360,000 | AID 588492, 2011 | H9c2 cardiomyocytes, H2O2 injury protection, 2 h | protection from H2O2 cell death, % at 20 µM;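 active = compounds giving at least 50% protection of heart cells from peroxide-induced death in the single-dose screen, raw or plate-pattern-corrected value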;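 also: 0% = DMSO wells with peroxide and 100% = DMSO wells without peroxide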
ARFGAP1 inh = inhibitors of rat ARFGAP1 GAP activity, primary screen, biochemical, fluorescence polarization, GDP tracer | AID 651572, 2012 | ADP-ribosylation factor GTPase-activating protein 1 (Rattus norvegicus), Q62848 | hit rate 0.26% among 360,000 | inhibition, % at 16.5 µM | Arfgap1-stimulated ARF1 GTP hydrolysis, GDP FP detection;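 active = inhibition above a per-plate limit, mean inhibition of low control wells plus 3 SD, cut at about 25% in these data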;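 also: 0% = DMSO wells with enzyme and 100% = wells lacking Arfgap1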
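material = rat Arfgap1 catalytic domain, aa 1-136 | also added = human ARF1(Δ1-17)-GTP substrate | compound dosing = one concentration, 16.5 µM, DMSO 1.26% | times = GTP hydrolysis reaction 2 h at 25 °C | measured by = FP, GDP Alexa 633 tracer displaced from anti-GDP antibody, 620/688 nm | evaluation = percent inhibition of Arfgap1-stimulated GTP hydrolysis | replication = single well per compound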
ASAP1 GAP inh = inhibitors of human ASAP1 ArfGAP activity, primary screen, biochemical, fluorescence polarization; ASAP1-stimulated ARF1 GTP hydrolysis, GDP FP detection; inhibition, % at 16.5 µM; hit rate 0.19% among 360,000; in the data active = inhibition above about 25%;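 also: 0% = vehicle with enzyme and substrate and 100% = no enzyme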
Neddyl block = inhibitors of cullin neddylation, primary screen, biochemical, TR-FRET, uHTS, NAE and Ubc12 | NEDD8-conjugating enzyme Ubc12 (Homo sapiens) + NEDD8-activating enzyme E1 regulatory … | inhibition, % at 25 µM | hit rate 0.58% among 360,000; in the data active = inhibition above about 36%
Target sequence (P61081 whole entry, looked up): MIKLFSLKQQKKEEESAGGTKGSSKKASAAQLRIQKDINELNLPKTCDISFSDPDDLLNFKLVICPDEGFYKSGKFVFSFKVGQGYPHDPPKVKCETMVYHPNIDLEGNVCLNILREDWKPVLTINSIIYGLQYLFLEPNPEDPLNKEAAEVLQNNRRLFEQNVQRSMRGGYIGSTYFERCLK
Target sequence (Q13564 whole entry, looked up): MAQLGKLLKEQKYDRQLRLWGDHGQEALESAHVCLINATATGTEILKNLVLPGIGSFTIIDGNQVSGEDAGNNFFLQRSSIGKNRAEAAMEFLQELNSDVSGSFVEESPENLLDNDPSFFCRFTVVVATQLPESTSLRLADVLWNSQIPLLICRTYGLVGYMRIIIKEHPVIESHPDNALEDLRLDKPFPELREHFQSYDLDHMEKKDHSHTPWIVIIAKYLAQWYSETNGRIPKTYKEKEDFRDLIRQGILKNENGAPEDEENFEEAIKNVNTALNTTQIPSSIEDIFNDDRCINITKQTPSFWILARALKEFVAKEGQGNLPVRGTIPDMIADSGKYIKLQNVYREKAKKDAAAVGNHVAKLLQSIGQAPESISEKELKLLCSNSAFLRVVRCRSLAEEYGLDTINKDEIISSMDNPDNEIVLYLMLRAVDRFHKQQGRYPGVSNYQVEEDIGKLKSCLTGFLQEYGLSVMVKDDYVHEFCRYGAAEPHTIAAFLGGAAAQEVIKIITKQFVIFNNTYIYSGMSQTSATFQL
ASAP1 GAP conf = ASAP1 GAP activity inhibitors, confirmation, biochemical, fluorescence polarization, human, triplicate | inhibition, % at 16.5 µM | ASAP1-stimulated Arf1 GTPase, GDP fluorescence polarization | AID 624431, 2012 | shares compounds with ASAP1 GAP inh | hit rate 37% among 620;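 active = mean inhibition over triplicates exceeds the hit threshold derived for the earlier primary screening run, cut at about 25% in these data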
Starred values were filed as active, the others as inactive. Compounds with a hit are over-represented: about 1.6% of the library has one in this group of screens.

How did Cc1nc2ccccc2c(=O)n1/N=C/c1cc(Br)cc(Br)c1O do in these assays?
H9c2 protect: 55*; ARFGAP1 inh: -5; ASAP1 GAP inh: -5; Neddyl block: 72*

Results for CCOC(=O)[C@]12Cc3cc(Cl)ccc3[C@H]1N(C1CCCCC1)C(=O)c1ccccc12 ?
Neddyl block: 9

How did Cc1ccc(-c2cc(-c3ccc(C)cc3)[n+](-c3ccccc3)c(-c3ccc(C)cc3)c2)cc1 do in these assays?
H9c2 protect: -18; Neddyl block: 45*

Results for Cc1ccc(N2C(=O)NC(=O)/C(=C/c3ccoc3)C2=O)cc1 ?
H9c2 protect: 13; ARFGAP1 inh: -5; ASAP1 GAP inh: 0; Neddyl block: 98*

How did CN(CCc1nnc(N)s1)[N+](=O)[O-] do in these assays?
H9c2 protect: 1; ARFGAP1 inh: 6; ASAP1 GAP inh: -3; Neddyl block: 11

Results for O=c1c2ccccc2nc(/C=C/c2ccc(O)c(O)c2)n1-c1ccccc1 ?
H9c2 protect: 56*; ARFGAP1 inh: 8; ASAP1 GAP inh: 8; Neddyl block: -4

Results for C[C@]12CCC3C(CC[C@H]4C[C@H](O)CC[C@]34C)C1C[C@@H](O)[C@@H]2O (stereo partly specified) ?
H9c2 protect: -2; ARFGAP1 inh: 2; ASAP1 GAP inh: 14; Neddyl block: -3

What do the screens show for `O=C(NC1(C(F)(F)F)Oc2ccc(Cl)cc2O1)N1CCC2(CC1)OCCO2` (stereo unspecified)?
H9c2 protect: 78*; ARFGAP1 inh: -13; ASAP1 GAP inh: -9; Neddyl block: 5

What do the screens show for `CC12C=CC(=O)CC1CCC1C2CCC2(C)C(O)C(O)CC12` (stereo unspecified)?
H9c2 protect: 118*; ARFGAP1 inh: 16; ASAP1 GAP inh: 1; Neddyl block: -4

Results for CN1CCC(N(C)c2nc(-c3ccc([N+](=O)[O-])cc3)nc3ccccc23)CC1 ?
H9c2 protect: -29; ARFGAP1 inh: 5; ASAP1 GAP inh: 11; Neddyl block: -30

How did O=C(N/N=C/c1c(O)n(C2CCCCC2)c(=S)[nH]c1=O)c1ccccc1O do in these assays?
H9c2 protect: 52*; ARFGAP1 inh: 3; ASAP1 GAP inh: -3

How did COc1cc(/C=C/c2nc3ccccc3c(=O)n2-c2ccccc2O)ccc1O do in these assays?
H9c2 protect: 50*; ARFGAP1 inh: -4; ASAP1 GAP inh: 1; Neddyl block: 19

Results for CN1CCN(C(=O)COc2ccc(S(=O)(=O)Nc3ccc(Cl)cc3)cc2)CC1 ?
H9c2 protect: 0; ARFGAP1 inh: 3; ASAP1 GAP inh: -14; Neddyl block: -5

How did O=C1C=C(N2CC2)c2ccccc2C1=O do in these assays?
H9c2 protect: -15; ARFGAP1 inh: -6; ASAP1 GAP inh: 31*; Neddyl block: -46; ASAP1 GAP conf: -6

What do the screens show for `CCC(C)NC(=O)c1c(N)n(CCCOC)c2nc3ccccc3nc12` (stereo unspecified)?
H9c2 protect: 16; ARFGAP1 inh: -16; ASAP1 GAP inh: 27*; ASAP1 GAP conf: 15

How did COc1cc(/C=C/c2nc3ccccc3c(=O)n2-c2cccc(O)c2)ccc1O do in these assays?
H9c2 protect: 43; ARFGAP1 inh: 0; ASAP1 GAP inh: 3; Neddyl block: 15

What do the screens show for `Cc1cccc(N2C(=O)NC(=O)/C(=C/c3cc4c(cc3[N+](=O)[O-])OCO4)C2=O)c1`?
H9c2 protect: 3; ARFGAP1 inh: 9; ASAP1 GAP inh: -1; Neddyl block: 49*

Results for O=c1[nH]c(=S)n(C2CC2)c(O)c1/C=N/Nc1ccccc1 ?
H9c2 protect: 1; ARFGAP1 inh: 7; ASAP1 GAP inh: -13; Neddyl block: -10

What do the screens show for `CN(CC1COc2ccccc2O1)c1nc(-c2cccnc2)nc2ccccc12` (stereo unspecified)?
H9c2 protect: 90*; ARFGAP1 inh: -22; ASAP1 GAP inh: 4; Neddyl block: -12

How did O=C(N/N=C/c1c(O)n(C2CCCCC2)c(=S)[nH]c1=O)c1ccccc1 do in these assays?
H9c2 protect: 64*; ARFGAP1 inh: -7; ASAP1 GAP inh: 6; Neddyl block: 36

How did Cc1cc(C)cc(N2C(=O)NC(=O)/C(=C\C=C\c3ccco3)C2=O)c1 do in these assays?
H9c2 protect: 61*; ARFGAP1 inh: 8; ASAP1 GAP inh: 5; Neddyl block: 10

Results for Cc1nc2ccccc2c(=O)n1-c1ccc(Br)cn1 ?
H9c2 protect: 1; ARFGAP1 inh: -9; ASAP1 GAP inh: 8; Neddyl block: -2

Results for C[C@H](CO)N1C[C@H](C)[C@@H](CN(C)C(=O)Oc2ccccc2)OCc2cnnn2CCCC1=O ?
H9c2 protect: 5; ARFGAP1 inh: 0; ASAP1 GAP inh: 3; Neddyl block: -4

How did CCC(=Nc1ccccc1NC(C)=O)c1c(O)n(C)c(=O)n(C)c1=O do in these assays?
H9c2 protect: 1; ARFGAP1 inh: -8; ASAP1 GAP inh: -9; Neddyl block: 2

What do the screens show for `COC12CCC3(CC1C(C)(O)C(C)(C)C)[C@H]1Cc4ccc(OC5OC(C(=O)O)[C@@H](O)C(O)[C@H]5O)c5c4[C@@]3(CCN1CC1CC1)C2O5` (stereo partly specified)?
H9c2 protect: -3; ARFGAP1 inh: 0; ASAP1 GAP inh: -5; Neddyl block: 3

What do the screens show for `COCCNC(=O)N1[C@H]2CC[C@@H]1C(C(=O)OC)=C(c1ccc(OC(F)(F)F)cc1)C2`?
H9c2 protect: -6; ARFGAP1 inh: 7; ASAP1 GAP inh: 11; Neddyl block: 1

Results for O=C(CSC1c2ccccc2-c2ccccc21)N/N=C/c1ccccc1O ?
H9c2 protect: 54*; ARFGAP1 inh: -14; ASAP1 GAP inh: -7; Neddyl block: 38

How did CCN1C[C@@]2(COC)C3[C@@H](OC)[C@H]4[C@@H]1[C@@]3(C1C[C@H]3[C@H](O)C1[C@]4(O)C[C@H]3OC)[C@@H](OC)C[C@H]2O (stereo partly specified) do in these assays?
H9c2 protect: -1; ARFGAP1 inh: 2; ASAP1 GAP inh: 5; Neddyl block: 5

Results for C[C@H](CO)N1C[C@H](C)[C@H](CN(C)C(=O)Oc2ccccc2)OCc2cnnn2CCCC1=O ?
H9c2 protect: 1; ARFGAP1 inh: 10; ASAP1 GAP inh: 3; Neddyl block: -2

How did CC(C)c1ccc(-n2c(O)c(/C=N/NC(=O)c3ccccc3O)c(=O)[nH]c2=S)cc1 do in these assays?
H9c2 protect: 6; ARFGAP1 inh: 5; ASAP1 GAP inh: 7; Neddyl block: 15

Compound activity as filed in PubChem BioAssay.
